In ChEMBL document CHEMBL2429855, “Efforts toward broadening the spectrum of arylomycin antibiotic activity” (Bioorg Med Chem Lett, 2013):
Converted amounts (≈) assume the structure as drawn.

Assays:
[1] = test system: Escherichia coli; assay: Antibacterial activity against Escherichia coli MG1655 harboring lptD lepB (P84L) mutation assessed as growth inhibition after 22 hrs by broth microdilution method; assay type: functional; conditions: K-12 substr. MG1655, 22 h
How it was run: (§1)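 MIC by broth microdilution against wild-type S. epidermidis RP62A, MSSA 8325, MRSA USA300 and E. coli MG1655. Also tested: S. aureus 8325 and E. coli MG1655 mutants made sensitive by mutating the resistance-conferring SPase Pro residue, an lptD hyperpermeable E. coli (outer membrane permeable to large molecules), and an E. coli combining lptD with SPase sensitization.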

[2] = test system: Escherichia coli; assay: Antibacterial activity against Escherichia coli MG1655 harboring lptD mutation assessed as growth inhibition after 22 hrs by broth microdilution method; assay type: functional; conditions: K-12 substr. MG1655, 22 h; how it was run: as §1
[3] = test system: Escherichia coli; assay: Antibacterial activity against Escherichia coli MG1655 harboring lepB (P84L) mutation assessed as growth inhibition after 22 hrs by broth microdilution method; assay type: functional; conditions: K-12 substr. MG1655, 22 h; how it was run: as §1
[4] = test system: Staphylococcus aureus; assay: Antibacterial activity against Staphylococcus aureus 8325 harboring spsB (P29S) mutation assessed as growth inhibition after 22 hrs by broth microdilution method; assay type: functional; conditions: NCTC 8325, 22 h; how it was run: as §1
[5] = test system: Escherichia coli; assay: Antibacterial activity against wild type Escherichia coli MG1655 assessed as growth inhibition after 22 hrs by broth microdilution method; assay type: functional; conditions: K-12 substr. MG1655, 22 h; how it was run: as §1
[6] = test system: Staphylococcus aureus; assay: Antibacterial activity against wild type methicillin-resistant Staphylococcus aureus USA300 assessed as growth inhibition after 22 hrs by broth microdilution method; assay type: functional; conditions: USA300, 22 h; how it was run: as §1
[7] = test system: Staphylococcus aureus; assay: Antibacterial activity against wild type methicillin-sensitive Staphylococcus aureus 8325 assessed as growth inhibition after 22 hrs by broth microdilution method; assay type: functional; conditions: NCTC 8325, 22 h; how it was run: as §1
[8] = test system: Staphylococcus epidermidis; assay: Antibacterial activity against wild type Staphylococcus epidermidis RP62A assessed as growth inhibition after 22 hrs by broth microdilution method; assay type: functional; how it was run: as §1
[9] = molecular target: T1, Signal peptidase IB (Staphylococcus aureus, UniProt P0A070); assay: Binding affinity to Staphylococcus aureus type-1 signal peptidase using decanoyl-LSSPAYNO2A-ADKabzPD and decanyol-LTPTAYNO2A-ASKKabzDD as substrate by fluorescence assay
T1 sequence (P0A070 whole entry): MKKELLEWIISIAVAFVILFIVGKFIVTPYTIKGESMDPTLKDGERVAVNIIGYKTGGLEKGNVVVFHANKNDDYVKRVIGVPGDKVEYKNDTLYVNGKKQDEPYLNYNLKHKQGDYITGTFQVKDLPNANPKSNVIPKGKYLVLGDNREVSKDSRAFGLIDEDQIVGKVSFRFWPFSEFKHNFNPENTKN

[10] = molecular target: Signal peptidase I (Escherichia coli K-12, UniProt P00803); assay: Binding affinity to Escherichia coli type-1 signal peptidase lepB using decanoyl-LSSPAYNO2A-ADKabzPD and decanyol-LTPTAYNO2A-ASKKabzDD as substrate by fluorescence assay

Row | SMILES | MIC [1] [µg/mL] | MIC [2] [µg/mL] | MIC [3] [µg/mL] | MIC [4] [µg/mL] | MIC [5] [µg/mL] | MIC [6] [µg/mL] | MIC [7] [µg/mL] | MIC [8] [µg/mL] | IC50 [9] [nM] | IC50 [10] [nM]
1 | CCCCCCCCCCCCCCCC(=O)N(C)[C@H](CO)C(=O)N[C@H](C)C(=O)NCC(=O)N(C)[C@@H]1C(=O)N[C@@H](C)C(=O)N[C@H](C(=O)NCP(=O)(Oc2ccccc2)Oc2ccccc2)Cc2ccc(O)c(c2)-c2cc1ccc2O | 8 (≈ 7.1 µM) | > 64 | > 64 | > 64 | > 64 | > 64 | > 64 | > 64 | > 17800 | > 17800
2 | CCCCCCCCCCCCCCCC(=O)N(C)[C@H](CO)C(=O)N[C@H](C)C(=O)NCC(=O)N(C)[C@@H]1C(=O)N[C@@H](C)C(=O)N[C@H](C(=O)O)Cc2ccc(O)c(c2)-c2cc1ccc2OCCO | 0.02 (≈ 0.0216 µM) | 16 (≈ 17.3 µM) | 1 (≈ 1.08 µM) | 8 (≈ 8.65 µM) | > 64 | > 64 | > 64 | 1 (≈ 1.08 µM) | 4220 | 75.7
3 | CCCCCCCCCCCCCCCC(=O)N(C)[C@H](CO)C(=O)N[C@H](C)C(=O)NCC(=O)N(C)[C@@H]1C(=O)N[C@@H](C)C(=O)N[C@H](C(=O)NCC=O)Cc2ccc(O)c(c2)-c2cc1ccc2OCCN | 0.06 (≈ 0.0622 µM) | > 64 | 2 (≈ 2.07 µM) | 32 (≈ 33.2 µM) | > 64 | > 64 | > 64 | 1 (≈ 1.04 µM) | 332 | 87
4 | CCCCCCCCCCCCCCCC(=O)N(C)[C@H](CO)C(=O)N[C@H](C)C(=O)NCC(=O)N(C)[C@@H]1C(=O)N[C@@H](C)C(=O)N[C@H](C(=O)NCC=O)Cc2ccc(O)c(c2)-c2cc1ccc2OCCO | 0.03 (≈ 0.031 µM) | 16 (≈ 16.6 µM) | 2 (≈ 2.07 µM) | 8 (≈ 8.28 µM) | > 64 | 64 (≈ 66.2 µM) | > 64 | 2 (≈ 2.07 µM) | 63.1 | 9.31
5 | CCCCCCCCCCCCCCCC(=O)N(C)[C@H](CO)C(=O)N[C@H](C)C(=O)NCC(=O)N(C)[C@@H]1C(=O)N[C@@H](C)C(=O)N[C@H](C(=O)O)Cc2ccc(O)c(c2)-c2cc1ccc2OP(=O)(O)O | 0.03 (≈ 0.0312 µM) | 32 (≈ 33.3 µM) | 1 (≈ 1.04 µM) | > 64 | > 64 | > 64 | > 64 | 0.3 (≈ 0.312 µM) | 1980 | 146
6 | CCCCCCCCCCCCCCCC(=O)N(C)[C@H](CO)C(=O)N[C@H](C)C(=O)NCC(=O)N(C)[C@@H]1C(=O)N[C@@H](C)C(=O)N[C@H](C(=O)NCP(=O)(O)O)Cc2ccc(O)c(c2)-c2cc1ccc2O | 0.1 (≈ 0.103 µM) | > 64 | 4 (≈ 4.11 µM) | > 64 | > 64 | 64 (≈ 65.7 µM) | > 64 | 8 (≈ 8.21 µM) | 16400 | 842
7 | CCCCCCCCCCCCCCCC(=O)N(C)[C@H](CO)C(=O)N[C@H](C)C(=O)NCC(=O)N(C)[C@@H]1C(=O)N[C@@H](C)C(=O)N[C@H](C(=O)NCC=O)Cc2ccc(O)c(c2)-c2cc1ccc2O | 0.06 (≈ 0.0651 µM) | > 64 | 4 (≈ 4.34 µM) | 8 (≈ 8.68 µM) | > 64 | 16 (≈ 17.4 µM) | > 64 | 2 (≈ 2.17 µM) | 53.1 | 16.3
8 | CCCCCCCCCCCCCCCC(=O)N(C)[C@H](CO)C(=O)N[C@H](C)C(=O)NCC(=O)N(C)[C@@H]1C(=O)N[C@@H](C)C(=O)N[C@H](C(=O)NCP(=O)(OC)OC)Cc2ccc(O)c(c2)-c2cc1ccc2O | 2 (≈ 2 µM) | > 64 | 64 (≈ 63.9 µM) | > 64 | > 64 | > 64 | > 64 | 8 (≈ 7.98 µM) | > 20000 | 20000
9 | CCCCCCCCCCCCCCCC(=O)N(C)[C@H](CO)C(=O)N[C@H](C)C(=O)NCC(=O)N(C)[C@@H]1C(=O)N[C@@H](C)C(=O)N[C@H](C(=O)O)Cc2ccc(O)c(c2)-c2cc1ccc2OCCN | 0.004 (≈ 0.00433 µM) | 4 (≈ 4.33 µM) | 0.5 (≈ 0.541 µM) | 4 (≈ 4.33 µM) | > 64 | 32 (≈ 34.6 µM) | > 64 | 0.1 (≈ 0.108 µM) | 3460 | 55.2
10 | CCCCCCCCCCCCCCCC(=O)N(C)[C@H](CO)C(=O)N[C@H](C)C(=O)NCC(=O)N(C)[C@@H]1C(=O)N[C@@H](C)C(=O)N[C@H](CC(=O)NCC=O)Cc2ccc(O)c(c2)-c2cc1ccc2O | 2 (≈ 2.14 µM) | > 64 | > 64 | > 64 | > 64 | > 64 | > 64 | 32 (≈ 34.2 µM) | > 21400 | 1010
11 | CCCCCCCCCCCCCCCC(=O)N(C)[C@H](CO)C(=O)N[C@H](C)C(=O)NCC(=O)N(C)[C@@H]1C(=O)N[C@@H](C)C(=O)N[C@H](C(=O)NCP(=O)(OCC)OCC)Cc2ccc(O)c(c2)-c2cc1ccc2O | 2 (≈ 1.94 µM) | > 64 | > 64 | > 64 | > 64 | > 64 | > 64 | 8 (≈ 7.77 µM) | > 19400 | > 19400
12 | CCCCCCCCCCCCCCCC(=O)N(C)[C@H](CO)C(=O)N[C@H](C)C(=O)NCC(=O)N(C)[C@@H]1C(=O)N[C@@H](C)C(=O)N[C@H](C(=O)NCC=O)Cc2ccc(O)c(c2)-c2cc1ccc2OP(=O)(OCc1ccccc1)OCc1ccccc1 | 0.3 (≈ 0.254 µM) | 64 (≈ 54.1 µM) | 16 (≈ 13.5 µM) | 32 (≈ 27.1 µM) | > 64 | > 64 | > 64 | 1 (≈ 0.846 µM) | 152 | 195
13 | CCCCCCCCCCCCCCCC(=O)N(C)[C@H](CO)C(=O)N[C@H](C)C(=O)NCC(=O)N(C)[C@@H]1C(=O)N[C@@H](C)C(=O)N[C@H](C(=O)O)Cc2ccc(O)c(c2)-c2cc1ccc2O [ARYLOMYCIN C16] | 0.02 (≈ 0.0227 µM) | 16 (≈ 18.2 µM) | 0.5 (≈ 0.567 µM) | 4 (≈ 4.54 µM) | > 64 | > 64 | > 64 | 0.25 (≈ 0.284 µM) | 1800 | 70
